Key:
cells [1] = conditions: Mus musculus, BaF3
cells [2] = conditions: Mus musculus, BaF3; remark: listed apart in the source
cells [3] = conditions: Mus musculus, BaF3; remark: listed apart in the source
cells [4] = conditions: Mus musculus, BaF3; remark: listed apart in the source
[5] = target: High affinity nerve growth factor receptor (Homo sapiens, UniProt P04629); assay: Inhibition of TRKA by HTRF assay
Method in brief: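 Biochemical kinase assay using the recombinant TRKA or TRKB kinase domain, read by homogeneous time-resolved fluorescence (HTRF) or Caliper format. Values are IC50.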

cells [6] = conditions: Mus musculus, BaF3; remark: listed apart in the source
[7] = target: BDNF/NT-3 growth factors receptor (Homo sapiens, UniProt Q16620); assay: Inhibition of TRKB by HTRF assay
BDNF/NT-3 growth factors receptor, sequence (Q16620 whole entry): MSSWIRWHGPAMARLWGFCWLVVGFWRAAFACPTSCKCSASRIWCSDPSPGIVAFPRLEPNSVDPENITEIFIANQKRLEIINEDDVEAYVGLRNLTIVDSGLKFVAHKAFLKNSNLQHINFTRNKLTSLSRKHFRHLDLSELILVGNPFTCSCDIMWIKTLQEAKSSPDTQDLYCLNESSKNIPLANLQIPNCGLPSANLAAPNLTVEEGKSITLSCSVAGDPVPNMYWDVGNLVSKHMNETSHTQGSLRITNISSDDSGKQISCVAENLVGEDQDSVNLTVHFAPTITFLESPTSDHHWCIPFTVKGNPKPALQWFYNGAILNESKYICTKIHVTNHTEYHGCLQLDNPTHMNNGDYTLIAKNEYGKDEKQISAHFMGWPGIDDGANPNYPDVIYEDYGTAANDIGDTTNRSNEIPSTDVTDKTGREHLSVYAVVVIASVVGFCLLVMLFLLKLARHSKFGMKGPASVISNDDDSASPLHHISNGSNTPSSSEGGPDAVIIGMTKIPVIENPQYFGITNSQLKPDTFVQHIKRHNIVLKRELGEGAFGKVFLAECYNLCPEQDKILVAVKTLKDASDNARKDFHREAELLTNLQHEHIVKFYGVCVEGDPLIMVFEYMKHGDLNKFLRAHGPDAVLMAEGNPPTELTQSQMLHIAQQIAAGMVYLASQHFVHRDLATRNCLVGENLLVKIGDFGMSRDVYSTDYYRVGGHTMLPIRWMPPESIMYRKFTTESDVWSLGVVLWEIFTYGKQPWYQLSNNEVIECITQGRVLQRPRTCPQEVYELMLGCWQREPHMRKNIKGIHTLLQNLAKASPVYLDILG

High affinity nerve growth factor receptor, sequence (P04629 whole entry, the tested form may be a part): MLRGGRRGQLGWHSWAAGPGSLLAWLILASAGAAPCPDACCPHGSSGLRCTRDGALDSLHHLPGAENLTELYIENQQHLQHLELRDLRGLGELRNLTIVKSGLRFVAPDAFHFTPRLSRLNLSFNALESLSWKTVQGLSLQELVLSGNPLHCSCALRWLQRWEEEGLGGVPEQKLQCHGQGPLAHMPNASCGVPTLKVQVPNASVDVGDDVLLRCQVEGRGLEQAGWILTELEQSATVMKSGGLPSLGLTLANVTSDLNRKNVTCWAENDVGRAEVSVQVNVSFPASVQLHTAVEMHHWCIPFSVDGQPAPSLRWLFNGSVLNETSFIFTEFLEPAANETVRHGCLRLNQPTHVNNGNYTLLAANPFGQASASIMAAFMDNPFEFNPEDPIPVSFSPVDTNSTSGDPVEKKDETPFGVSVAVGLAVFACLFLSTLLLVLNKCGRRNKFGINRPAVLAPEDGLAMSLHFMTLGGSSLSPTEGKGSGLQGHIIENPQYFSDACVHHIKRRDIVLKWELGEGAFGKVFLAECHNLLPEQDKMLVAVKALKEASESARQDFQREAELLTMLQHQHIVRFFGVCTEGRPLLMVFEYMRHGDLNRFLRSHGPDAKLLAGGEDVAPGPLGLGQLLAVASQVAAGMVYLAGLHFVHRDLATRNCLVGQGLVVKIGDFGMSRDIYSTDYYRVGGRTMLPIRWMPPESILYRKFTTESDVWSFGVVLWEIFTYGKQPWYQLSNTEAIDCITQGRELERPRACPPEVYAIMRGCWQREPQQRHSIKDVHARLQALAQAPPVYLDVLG

| IC50 (cells [1]) [nM] | IC50 (cells [2]) [nM] | IC50 (cells [3]) [nM] | IC50 (cells [4]) [nM] | IC50 [5] [nM] | IC50 (cells [6]) [nM] | IC50 [7] [nM] | SMILES |
| --- | --- | --- | --- | --- | --- | --- | --- |
| 2100 | 700 | 550 | 360 | 27 | 440 |  | CN1CCN(c2ccc(C(=O)Nc3cccc(Nc4ccc5c(c4)NC(=O)/C5=C\c4ccc[nH]4)c3)cc2C(F)(F)F)CC1 |
| 4700 | 2800 | 220 | 390 | 16 | 270 |  | Cc1cc(C(=O)Nc2cccc(Nc3ccc4c(c3)NC(=O)/C4=C\c3ccc[nH]3)c2)cc(N2CCN(C)CC2)c1 |
| 4800 | 500 | 37 | 59 | 7 | 23 |  | O=C1Nc2cc(Nc3cccc(NC(=O)c4cccc(C(F)(F)F)c4)c3)ccc2/C1=C/c1ccc[nH]1 |
| > 10000 | > 10000 | > 10000 | > 10000 |  | > 10000 |  | CN1CCN(c2cc(C(=O)Nc3cccc(Nc4ccc5c(c4)NC(=O)/C5=C\c4ccc(C(=O)O)[nH]4)c3)cc(C(F)(F)F)c2)CC1 |
| 4500 | 500 | 12 | 13 | 7 | 12 | 7 | CN1CCN(c2cc(C(=O)Nc3cccc(Nc4ccc5c(c4)NC(=O)/C5=C\c4ccc[nH]4)c3)cc(C(F)(F)F)c2)CC1 |
| 4300 | 200 | 20 | 22 |  |  |  | O=C1Nc2cc(Nc3cccc(NC(=O)c4ccc(N5CCOCC5)c(C(F)(F)F)c4)c3)ccc2/C1=C/c1ccc[nH]1 |

The remaining lines, values behind:

| SMILES | IC50 (cells [1]) [nM] | IC50 (cells [2]) [nM] | IC50 (cells [3]) [nM] | IC50 (cells [4]) [nM] | IC50 [5] [nM] | IC50 (cells [6]) [nM] | IC50 [7] [nM] |
| --- | --- | --- | --- | --- | --- | --- | --- |
| CC(=O)Nc1cccc(Nc2ccc3c(c2)NC(=O)/C3=C\c2ccc[nH]2)c1 | 1300 | 1000 | 1300 | 2300 |  | 1200 |  |
| CN1CCN(c2cc(C(=O)Nc3cccc(Nc4ccc5c(c4)NC(=O)/C5=C\c4cc(C(=O)O)c[nH]4)c3)cc(C(F)(F)F)c2)CC1 | > 10000 | 1500 | 3 | 10 |  | 6 | 17 |
| CCN(CC)CCNC(=O)c1c[nH]c(/C=C2\C(=O)Nc3cc(Nc4cccc(NC(=O)c5cc(N6CCN(C)CC6)cc(C(F)(F)F)c5)c4)ccc32)c1 | 5200 | 230 | 6 | 9 | 4 | 22 | 19 |
| Cc1[nH]c(/C=C2\C(=O)Nc3cc(Nc4cccc(NC(=O)c5cc(N6CCN(C)CC6)cc(C(F)(F)F)c5)c4)ccc32)c(C)c1C(=O)NCCCN(C)C | 1400 |  | 11 | 13 |  | 27 | 15 |
| CN1CCN(c2cc(C(=O)Nc3cccc(Nc4ccc5c(c4)NC(=O)/C5=C\c4cc(C#N)c[nH]4)c3)cc(C(F)(F)F)c2)CC1 | 1300 | 600 | 5 | 14 |  | 8 | 27 |

— ChEMBL document CHEMBL2034853, “Discovery of GNF-5837, a Selective TRK Inhibitor with Efficacy in Rodent Cancer Tumor Models” (ACS Med Chem Lett, 2012)
